# Only some compounds are listed: those with a hit (about 2.3% of all), similar ones and a draw of the others.
# TRPC4 PAM = allosteric potentiators of mouse TRPC4 channel; Q9QUQ5; B-score at 10 µM; HEK293 TRPC4beta/mu-opioid, DAMGO EC20, Fluo-4 Ca2+ flux; stronger effect = higher value; hit rate 0.42% among 310,000;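 active means B-score of calcium response area above 5 SD of library B-scores, with initial fluorescence ratio within 5 SD of library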;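 further: B-score of integrated fluorescence ratio over time as area under calcium response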
# TRPC4 inh = blocks the mouse TRPC4 cation channel; B-score at 10 µM; hit rate 0.39% among 300,000; AID 2247; Q9QUQ5; HEK293 TRPC4beta/mu-opioid, DAMGO-evoked Fluo4 calcium flux; stronger effect = lower value;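 active means B-score over 3 SD under the library average, no early fluorescence shift, positive overall ratio signal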
#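 Assay system: HEK293 cells with stable TRPC4beta plus mu-opioid receptor expression; Probe or stimulus: DAMGO in two steps, submaximal then maximal; Dosing: single-point compound dosing; Measured by: Fluo4 calcium-dye fluorescence, kinetic read; Read-out basis: B score from integrated Fluo4 fluorescence ratio.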
# TRPC6 activator = activates the mouse TRPC6 cation channel. HEK293-TRPC6 membrane potential dye fluorescence; stronger effect = higher value. AID 2550. hit rate 0.13% among 310,000. Q61143. B-score at 10 µM;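 active means B-score of the integrated fluorescence ratio above library mean plus 3 SD, and starting fluorescence ratio within library mean plus 5 SD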;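 further: higher score means more depolarization so channel activation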
# TRPC6 inh = inhibitors of mouse TRPC6 channel. B-score at 10 µM. Q61143. HEK293-TRPC6, membrane potential dye, ACh-evoked depolarization; stronger effect = lower value. hit rate 1.1% among 310,000. AID 2553;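 active means B-score under library mean minus 3 SD, initial fluorescence not abnormally high, positive integrated signal ratio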;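 further: B-score derived from integrated fluorescence ratio over the kinetic read; more negative B-score means stronger inhibition of depolarization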
# TRPC4 agonist = TRPC4 (mouse) channel activation | B-score at 10 µM | Q9QUQ5 | HEK293 TRPC4beta/mu-opioid, Fluo4 calcium fluorescence; stronger effect = higher value | hit rate 0.49% among 310,000;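 active means B-score above 5 SD of library B-scores, and initial fluorescence ratio not above library mean plus 5 SD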;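 further: positive B-score marks a calcium rise read as TRPC4 activation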
#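 Test system: HEK293 cells stably co-expressing mouse TRPC4beta and mu-opioid receptor | Schedule: Fluo4 dye loading 45 min at room temperature, 110 s recording | Measured by: Kinetic Fluo4 calcium fluorescence, 5 s baseline at 1 Hz | Evaluation: B score of integrated ratio | Controls: Buffer (low) and maximal DAMGO (high)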
# * hit, by the source's call; i = inactive; . = no result given.
SMILES,TRPC4 PAM,TRPC4 inh,TRPC6 activator,TRPC6 inh,TRPC4 agonist
Cc1onc(-c2ccccc2)c1C(=O)NNC(=S)NC(=O)/C=C/c1ccccc1,i,-7*,i,i,59*
CCCNC(=O)/C=C/C(=O)O,i,i,i,i,i
NC(=O)CC(NC(=O)Cc1ccc(Br)cc1)c1ccc(NC2CCN(Cc3ccccc3)CC2)c([N+](=O)[O-])c1 (stereo not drawn),i,i,i,i,i
CCOC(=O)C1(Cc2cccc(F)c2)CCN(Cc2cnc(C)s2)CC1,i,i,i,i,66*
CCN(CC)CCNC(=O)c1cc2cc(Br)ccc2s1,i,i,i,i,i
CNCCCOc1ccc2c(c1)CCC2,20*,i,i,i,80*
COc1ccc(CN(C)C(C)C(=O)Nc2cccc3ccccc23)cc1 (stereo not drawn),i,i,i,i,i
Cc1ccc(-c2c(C(=O)N/N=C/C3CC=CCC3)nnn2-c2nonc2N)cc1 (stereo not drawn),i,i,i,i,i
Cc1cccn2c(=O)nc(SCC(=O)c3ccccc3)nc12,i,i,i,i,i
COc1ccc(S(=O)(=O)NC(C)C(=O)NCCN2CCOCC2)cc1Cl (stereo not drawn),i,i,i,i,i
CCOC(=O)c1oc2ccccc2c1NC(=O)CN1CCN(C)CC1,i,i,i,i,i
CCCCN1CCc2c([nH]c3ccccc23)C1=O,i,i,i,i,i
Cn1cc(Cl)c(C(=O)OCC(=O)Nc2cccc(Cl)c2)n1,i,i,i,i,i
Cc1cc(OCC(=O)N2CCC(C(=O)O)CC2)c2c(C)c(C)c(=O)oc2c1,i,i,i,i,i
O=C(NC(C(=O)N/N=C/c1cccnc1)c1n[nH]c(=O)c2ccccc12)c1ccccc1 (stereo not drawn),i,i,i,i,53*
CCN1CCN(c2nc(N)c([N+](=O)[O-])c(Nc3ccc(C)cc3)n2)CC1,17*,i,i,i,i
Cn1c2ccccc2c(=O)c2c(=O)n(Cc3ccco3)c(-c3ccc(Cl)cc3Cl)nc21,i,i,i,i,i
CSc1nc(NCc2ccco2)c2c3c(sc2n1)CN(C)CC3,i,.,i,i,64*
CC1CCCN(C2=C(NS(=O)(=O)c3ccc(Br)cc3)C(=O)c3ccccc3C2=O)C1 (stereo not drawn),16*,i,i,i,i
Cc1ccc(S(=O)(=O)CCC(=O)NCCC2=CCCCC2)cc1,i,i,i,i,i
CCOc1ccc(NC(=O)N(Cc2ccc(C)cc2)Cc2ccccn2)cc1,i,i,i,i,i
CN(CCCNC(=O)CCCOc1cc(=O)n(C)c2ccccc12)Cc1ccccc1,19*,i,i,i,i
Cc1ccc(C2=NN(S(=O)(=O)c3ccccc3)C(c3ccccc3O)C2)cc1 (stereo not drawn),13*,i,i,i,i
COc1cccc(C(=O)NC2CCCN(C3Cc4ccccc4C3)C2)c1OC (stereo not drawn),i,i,i,i,90*
CCCNC(=O)c1c(CSc2ccc(Cl)cc2)noc1C(=O)NCc1ccccc1,i,i,i,i,i
SMILES,TRPC4 PAM,TRPC4 inh,TRPC6 activator,TRPC6 inh,TRPC4 agonist
OC1(c2ccc(F)cc2)CCN(Cc2ccccc2)C1 (stereo not drawn),i,-6*,i,i,i
CCN1C(=O)/C(=C\N2CCCc3ccccc32)SC1=S,20*,i,i,i,i
Cc1cc(C(=O)NCC(c2ccco2)N(C)C)ccc1[N+](=O)[O-] (stereo not drawn),i,i,i,i,71*
C[N+]1(C)CCC(=C2c3ccccc3CC(=O)c3sccc32)CC1,i,i,i,-6.4*,i
COc1ccccc1CCc1nnc(CCC(=O)NC(C)Cc2cccs2)o1 (stereo not drawn),i,i,i,i,i
O=C(O)CCNc1nc(-c2ccccc2)c2cc(Br)ccc2n1,16*,i,i,i,i

# Bioassay records from PubChem BioAssay.
